# Only some compounds are listed: those with a hit (about 3.5% of all), similar ones and a draw of the others.
# MrgX1 antagonist – blocks BAM8-22 activation of human MrgX1 receptor; Q96LB2; actives 1.3% (n = 310,000); B-score at 10 µM; MRGX1-HEK293 calcium flux, Fluo-4, BAM8-22 antagonism; stronger effect = lower value; AID 588676;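 active means calcium-response B-score plate-corrected more than 3 library SD below zero, starting fluorescence within 5 deviations, no agonist response on first addition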;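 further: peak minus trough fluorescence over baseline after final BAM8-22 challenge near maximal dose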
# Target sequence (Q96LB2 whole entry, looked up): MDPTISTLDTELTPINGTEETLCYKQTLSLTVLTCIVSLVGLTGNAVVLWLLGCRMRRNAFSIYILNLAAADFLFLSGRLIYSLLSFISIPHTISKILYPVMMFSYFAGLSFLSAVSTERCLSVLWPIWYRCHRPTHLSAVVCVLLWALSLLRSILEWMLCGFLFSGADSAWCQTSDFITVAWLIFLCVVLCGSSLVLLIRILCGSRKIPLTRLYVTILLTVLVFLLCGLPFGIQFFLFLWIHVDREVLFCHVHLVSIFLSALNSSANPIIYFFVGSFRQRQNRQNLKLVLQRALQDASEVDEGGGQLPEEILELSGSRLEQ
# RGS4 act – potentiators or activators of RGS4. HEK293 M3R/inducible RGS4, carbachol calcium flux Fluo4; stronger effect = lower value. B-score at 10 µM. actives 0.92% (n = 310,000). AID 463111;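 active means B-score of the integrated calcium signal more than 4 SD below the library mean, with starting fluorescence not abnormally high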;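 further: negative B-score means reduced calcium response which marks RGS4 activation or potentiation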
#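 Detection: kinetic calcium fluorescence imaging with Fluo4-AM dye, 2 µM / Material: HEK293 cells with stable M3R and inducible RGS4 / Schedule: recording 10 s baseline at 1 Hz, 100 s post-agonist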
# MrgX1 PAM – allosterically activates human MrgX1 receptor signaling | Q96LB2 | MrgX1-HEK293, Fluo-4 calcium flux, FDSS; stronger effect = higher value | B-score at 10 µM | actives 0.63% (n = 310,000) | AID 588675;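 active means plate-corrected calcium response at least 3 library SD above typical, normal starting fluorescence, not activating the receptor alone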;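 further: compound read alongside a low EC10 to EC30 dose of BAM8-22 agonist; peak minus trough fluorescence over baseline measured at the second addition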
# RGS4 inh – human RGS4 inhibition; HEK293 M3R/RGS4 inducible, Fluo-4 calcium flux; stronger effect = higher value; triggered by carbachol at its EC20; B-score at 10 µM; actives 0.45% (n = 310,000);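 active means B-score, a plate-corrected calcium signal, over three deviations above library mean, with baseline fluorescence within five deviations of library mean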;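 further: RGS4 expression induced by doxycycline in cells with stable M3 receptor; B-score is computed from the integrated fluorescence ratio over baseline after carbachol; higher B-score means a larger calcium signal and so more RGS4 inhibition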
# Target sequence (P49798 whole entry, looked up): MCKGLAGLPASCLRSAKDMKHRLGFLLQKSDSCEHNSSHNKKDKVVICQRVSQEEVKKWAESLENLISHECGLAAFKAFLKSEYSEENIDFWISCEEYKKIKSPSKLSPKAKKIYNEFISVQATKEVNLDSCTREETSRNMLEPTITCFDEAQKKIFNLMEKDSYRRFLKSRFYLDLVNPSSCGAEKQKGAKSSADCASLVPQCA
# MrgX1 agonist – human MrgX1 receptor agonism, primary screen; Q96LB2; MrgX1-HEK293 cells, Fluo-4 calcium fluorescence, agonist mode; stronger effect = higher value; B-score at 10 µM; actives 0.44% (n = 310,000); AID 588627;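 active means calcium response B-score plate-corrected fluorescence ratio at least 3 library SD, with starting fluorescence B-score inside 5 SD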
#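 Material: HEK293 cells stably expressing human MrgX1 receptor | Quantity: 15,000 cells per well | Times: Cells plated overnight, dye loaded 0.5 h 37 °C, 0.5 h room temperature | Measured by: Kinetic Fluo-4 NW fluorescence of intracellular calcium | Control set: Positive and negative controls per plate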
# * = called active by the depositor; i = inactive; / = no result given.
SMILES,MrgX1 antagonist,RGS4 act,MrgX1 PAM,RGS4 inh,MrgX1 agonist
CN(C)c1ccc(/C=N/N(CCO)C2=NS(=O)(=O)c3ccccc32)cc1,i,-7.9*,i,i,i
COc1ccc(S(=O)(=O)Nc2cccc(-c3ccc4nncn4n3)c2)c(OC)c1,i,i,i,i,i
Cc1ccc(/C=C/C2=Cc3c(sc(NC(=O)CSc4n[nH]c(N)n4)c3C#N)C(C)(C)C2)o1,-5.4*,i,i,i,i
O=C1Nc2ccccc2N(O)N1c1ccc(S(=O)(=O)N2CCCCCC2)cc1,i,i,i,i,i
COc1ccc(C2=NN(CCC(=O)NCc3cccs3)C(=O)CC2)cc1,i,i,i,i,i
Cc1ccc(NC(=Nc2ccc(Br)cc2)N2CCOCC2)cc1C,i,i,i,i,i
Nc1nc(CN2CCN(Cc3ccccc3)CC2)nc(Nc2ccc3c(c2)OCCO3)n1,i,i,i,i,i
CN1CCN(/N=C/c2ccc(-c3ccc([N+](=O)[O-])cc3Cl)o2)CC1,-4.6*,i,i,i,i
CC(=O)OC1COC(OC2C(O)C(C)OC(OC3C(OC4CCC5(C)C(CCC6(C)C5CC=C5C7CC(C)(C)CCC7(C(=O)O)CCC56C)C4(C)CO)OCC(O)C3O)C2O)C(O)C1OC(C)=O (configuration not stated),i,/,i,/,219*
O=C(c1cn(-c2ccccc2)nc1-c1cccnc1)N1CCCC(C(F)(F)F)C1 (configuration not stated),i,i,i,i,i
CCCCC(=O)Nc1ccccc1CC,i,i,i,i,i
CCCCC(=O)NC(=S)Nc1ccccc1N1CCCCC1,i,i,i,i,i
COC(=O)C1CCN(S(=O)(=O)CCNC(=O)c2ccc(F)cc2)CC1,i,i,i,i,i
CCOC(=O)C1=C(c2ccccc2)NC(N)=NC1c1ccc(OCc2ccc(C(=O)OC)cc2)cc1 (configuration not stated),i,-7*,i,i,i
CCN(CC)S(=O)(=O)c1ccc(N2CCN(S(=O)(=O)c3ccccc3C#N)CC2)nc1,-5*,/,i,/,i
Cc1ccc(C(=O)/C=C/c2cc(Br)cc(Br)c2O)o1,-5.3*,i,i,i,i
CCCn1c(-c2cccs2)nc2ccccc21,i,i,i,i,i
Cc1nc(SCC(=O)NCc2ccco2)c2c(C)c(C)sc2n1,i,i,i,i,i
Cc1ccc(C(=O)CNc2ccc(Cl)cc2)cc1,i,i,i,i,i
C[N+]1(C)CCCC(OC(=O)C(O)(c2ccccc2)c2ccccc2)C1 (configuration not stated),i,-11*,i,i,i
Cc1sc2ncnc(NCCCO)c2c1C,i,i,i,i,i
Nc1c(C(=O)Nc2ccc(F)cc2)sc2nc(-c3ccco3)ccc12,-4.9*,i,i,i,i
O=C(/C=C/c1ccccc1)c1cc(Br)ccc(=O)c1O,i,i,11*,i,i
CCc1cccc(NC(=O)CCC(=O)N2CCSc3ccccc32)c1,i,i,i,i,i
C/C(=N\OCc1nc2ccccc2c(=O)n1/N=C/c1cc([N+](=O)[O-])ccc1O)c1ccccc1,i,i,7.3*,i,i
SMILES,MrgX1 antagonist,RGS4 act,MrgX1 PAM,RGS4 inh,MrgX1 agonist
CCOc1ccc(C2C=C(c3ccc(C)cc3)Nc3ncnn32)cc1 (configuration not stated),i,i,i,i,30*
Cn1c(N2CCN(C(c3ccccc3)c3ccccc3)CC2)nc2c1c(=O)[nH]c(=O)n2C,i,i,i,i,i
O=C1/C(=C/c2c[nH]c3ccccc23)CCC/C1=C\c1c[nH]c2ccccc12,i,i,8.6*,i,i
Cc1ncc(CO)c(/C=N/NC(=S)Nc2ccc(Cl)c(Cl)c2)c1O,-9.6*,i,i,i,i
Cc1cc(C)c(C(=O)COC(=O)c2ccc([N+](=O)[O-])o2)cc1C,i,-7.5*,i,i,i
CCOC(=O)c1ccc(S(=O)(=O)Nc2ccc(N3CCOCC3)cc2)cc1,i,i,i,i,i
CN1/C(=C/C2CC(=O)N(c3cccc4ccccc34)C2=O)C(C)(C)c2ccccc21 (configuration not stated),i,i,i,i,i
Cc1cc(C)c2sc(NC(=O)C3=COCCO3)nc2c1,i,i,i,i,i
CN(C)c1ccc(/C=C/c2nc3ccccc3s2)cc1,-6.3*,-7.5*,i,i,i
Cc1ccc(S(=O)(=O)N2[C@@H](c3ccccc3F)C(C(=O)O)=CC[C@H]2c2cccc(C)c2)cc1,i,/,11*,/,i
COc1cccc(Nc2c([N+](=O)[O-])cncc2[N+](=O)[O-])c1,i,i,i,i,31*
O=C(/C=C/C=C/c1ccccc1)c1ccco1,i,i,i,i,i
C=CCSc1nc2sc(C)c(C)c2c(=O)n1N,i,i,i,i,i
CCS(=O)(=O)N1CCN(C(=O)c2cccc3ccccc23)CC1,i,i,i,i,i
Cc1ccc(C)c(OCC(=O)Nc2nc3ccc([N+](=O)[O-])cc3s2)c1,-7.2*,i,i,i,i
Cc1ccc(NC(=O)C2CCN(c3ncnc4c3nc3n4CCCCC3)CC2)nc1,i,i,i,i,i
Cc1ccc(S(=O)(=O)N2CCOCC2)cc1NC(=O)Cn1nc(C)c([N+](=O)[O-])c1C,-5*,i,i,i,i
Cc1ccc(CCN2CC(C(=O)NCCCOC(C)C)CC2=O)cc1 (configuration not stated),-4.5*,i,i,i,i
O=C(ON=C1CCN(S(=O)(=O)c2ccccc2)CC1)c1ccc(F)cc1,-6.1*,i,i,i,i
COC(=O)C1=NN(C(=O)c2cccc(Br)c2)C(O)(c2ccc(Cl)cc2)C1 (configuration not stated),i,i,i,i,36*
CCCCCCCNC(=O)C1(CC2CC(c3ccc(Cl)cc3)=NO2)CCN(C(=O)c2cc(OCC)c(OCC)c(OCC)c2)CC1 (configuration not stated),i,i,i,i,i
CN(CCO)c1nc(N)c2c(N)nc3c(c2c1C#N)CC(=O)N3Cc1cccs1,i,i,i,i,i
